Reference: ChEMBL document CHEMBL5038571, “Design and Synthesis of EZH2-Based PROTACs to Degrade the PRC2 Complex for Targeting the Noncatalytic Activity of EZH2” (J Med Chem, 2021)
Active and inactive are the calls of the source. No cut-off for these calls is given here.

Assays:
[1] = target: T1, Protein cereblon/Histone-lysine N-methyltransferase EZH2 (Homo sapiens) (UniProt Q15910+Q96SW2); assay: PROTAC activity at CRBN E3 ligase/EZH2 in PRC2 complex in human WSUDLCL2 cells assessed as induction of SUZ12 degradation at up to 10 uM incubated for 72 hrs by Western blot analysis; type: cell-based; details: dose microM <=10, time 72.0 hrs
[2] = target: T1, Protein cereblon/Histone-lysine N-methyltransferase EZH2 (Homo sapiens); assay: PROTAC activity at CRBN E3 ligase/EZH2 in PRC2 complex in human WSUDLCL2 cells assessed as reduction in H3K27me3 level at 1 uM incubated for 48 hrs by Western blot analysis; type: cell-based
Procedure, shortened: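 WSU-DLCL-2 cells treated 48 h (1 μM for the single-concentration screen), lysed; SDS-PAGE, nitrocellulose transfer, 5% milk block, primary antibody 4 °C overnight, chemiluminescence. Bands quantified by densitometry, normalized to GAPDH, expressed relative to DMSO-treated cells; mean ± SD of three independent experiments, t-test.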

[3] = target: Histone-lysine N-methyltransferase EZH2 (Homo sapiens, UniProt Q15910); type: cell-based, Sf9
[4] = target: T1, Protein cereblon/Histone-lysine N-methyltransferase EZH2 (Homo sapiens); assay: PROTAC activity at CRBN E3 ligase/EZH2 in PRC2 complex in human WSUDLCL2 cells assessed as induction of EZH2 degradation incubated for 72 hrs by Western blot analysis; type: cell-based; details: dose 0-10 µM
[5] = target: T1, Protein cereblon/Histone-lysine N-methyltransferase EZH2 (Homo sapiens); assay: PROTAC activity at CRBN E3 ligase/EZH2 in PRC2 complex in human WSUDLCL2 cells assessed as reduction in H3K27me3 level incubated for 72 hrs by Western blot analysis; type: cell-based; details: dose 0-10 µM
[6] = target: T1, Protein cereblon/Histone-lysine N-methyltransferase EZH2 (Homo sapiens); assay: PROTAC activity at CRBN E3 ligase/EZH2 in PRC2 complex in human WSUDLCL2 cells assessed as induction of EED degradation at up to 10 uM incubated for 72 hrs by Western blot analysis; type: cell-based; details: dose microM <=10, time 72.0 hrs
MDA-MB-468 [7] = assay: Downregulation of CENPK mRNA expression in human MDA-MB-468 cells at 10 uM incubated for 48 hrs by qRT-PCR analysis; type: functional, cell-based
Procedure, shortened: (§1)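 Cells treated 48 h. Total RNA extracted with Trizol, reverse-transcribed, and SYBR RT-qPCR run: 95 °C 30 s, then 40 cycles of 95 °C 6 s and 60 °C 20 s. mRNA normalized to the DMSO-treated group. Mean SD of three independent experiments, t-test versus DMSO.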

MDA-MB-468 [8] = assay: Downregulation of […] mRNA expression in human MDA-MB-468 cells at 10 uM incubated for 48 hrs by qRT-PCR analysis; type: functional, cell-based; procedure, shortened: as §1
A549 [9] = assay: Downregulation of ARL6IP mRNA expression in human A549 cells at 10 uM incubated for 48 hrs by qRT-PCR analysis; type: functional, cell-based; procedure, shortened: as §1
A549 [10] = assay: Downregulation of CHEK1 mRNA expression in human A549 cells at 10 uM incubated for 48 hrs by qRT-PCR analysis; type: functional, cell-based; procedure, shortened: as §1
WSUDLCL2 = assay: Antiproliferative activity against human WSUDLCL2 cells harboring EZH2-Y641F mutant assessed as inhibition of cell growth at 10 uM incubated for 9 days by optical microscopic analysis; type: functional, cell-based; details: time 9.0 day
Procedure, shortened: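 WSU-DLCL-2 cells seeded at 5 × 10³ per well, incubated 24 h, then exposed to 10 μM compound for 9 days with medium refreshed. Cells photographed and counted on days 1, 3, 5, 7 and 9. Mean SD of three independent experiments, t-test versus DMSO.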

NCI-H1299 [11] = assay: Downregulation of CENPK mRNA expression in human NCI-H1299 cells at 10 uM incubated for 48 hrs by qRT-PCR analysis; type: functional, cell-based; procedure, shortened: as §1
NCI-H1299 [12] = assay: Antiproliferative activity against human NCI-H1299 cells harboring SWI/SNF mutant assessed as inhibition of cell growth at 10 uM treated for 9 days by optical microscopic analysis; type: functional, cell-based; details: time 9.0 day
Procedure, shortened: (§2)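 Cells seeded at 5 × 10³ per well, grown 24 h, then exposed to compound at 10 μM for 9 days with medium refreshed. Cells were photographed and counted on days 1, 3, 5, 7 and 9. For lines 1-2, EZH2-targeting or control shRNA was induced in the cells. Mean SD of three independent experiments; t-test against control.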

A549 [13] = assay: Downregulation of CENPK mRNA expression in human A549 cells at 10 uM incubated for 48 hrs by qRT-PCR analysis; type: functional, cell-based; procedure, shortened: as §1
NCI-H1299 [14] = assay: Downregulation of CEP76 mRNA expression in human NCI-H1299 cells at 10 uM incubated for 48 hrs by qRT-PCR analysis; type: functional, cell-based; procedure, shortened: as §1
A549 [15] = assay: Downregulation of CEP76 mRNA expression in human A549 cells at 10 uM incubated for 48 hrs by qRT-PCR analysis; type: functional, cell-based; procedure, shortened: as §1
MDA-MB-468 [16] = assay: Downregulation of ARL6IP mRNA expression in human MDA-MB-468 cells at 10 uM incubated for 48 hrs by qRT-PCR analysis; type: functional, cell-based; procedure, shortened: as §1
A549 [17] = assay: Downregulation of TACC3 mRNA expression in human A549 cells at 10 uM incubated for 48 hrs by qRT-PCR analysis; type: functional, cell-based; procedure, shortened: as §1
MDA-MB-468 [18] = assay: Downregulation of CEP76 mRNA expression in human MDA-MB-468 cells at 10 uM incubated for 48 hrs by qRT-PCR analysis; type: functional, cell-based; procedure, shortened: as §1
NCI-H1299 [19] = assay: Downregulation of TACC3 mRNA expression in human NCI-H1299 cells at 10 uM incubated for 48 hrs by qRT-PCR analysis; type: functional, cell-based; procedure, shortened: as §1
NCI-H1299 [20] = assay: Downregulation of […] mRNA expression in human NCI-H1299 cells at 10 uM incubated for 48 hrs by qRT-PCR analysis; type: functional, cell-based; procedure, shortened: as §1
[21] = target: T1, Protein cereblon/Histone-lysine N-methyltransferase EZH2 (Homo sapiens); assay: PROTAC activity at CRBN E3 ligase/EZH2 in PRC2 complex in human WSUDLCL2 cells assessed as induction of EZH2 degradation at up to 10 uM incubated for 72 hrs by Western blot analysis; type: cell-based; details: dose microM <=10, time 72.0 hrs
NCI-H1299 [22] = assay: Downregulation of CHEK1 mRNA expression in human NCI-H1299 cells at 10 uM incubated for 48 hrs by qRT-PCR analysis; type: functional, cell-based; procedure, shortened: as §1
MDA-MB-468 [23] = assay: Downregulation of CHEK1 mRNA expression in human MDA-MB-468 cells at 10 uM incubated for 48 hrs by qRT-PCR analysis; type: functional, cell-based; procedure, shortened: as §1
A549 [24] = assay: Downregulation of […] mRNA expression in human A549 cells at 10 uM incubated for 48 hrs by qRT-PCR analysis; type: functional, cell-based; procedure, shortened: as §1
NCI-H1299 [25] = assay: Downregulation of ARL6IP mRNA expression in human NCI-H1299 cells at 10 uM incubated for 48 hrs by qRT-PCR analysis; type: functional, cell-based; procedure, shortened: as §1
MDA-MB-468 [26] = assay: Downregulation of TACC3 mRNA expression in human MDA-MB-468 cells at 10 uM incubated for 48 hrs by qRT-PCR analysis; type: functional, cell-based; procedure, shortened: as §1
[27] = target: T1, Protein cereblon/Histone-lysine N-methyltransferase EZH2 (Homo sapiens); assay: PROTAC activity at CRBN E3 ligase/EZH2 in PRC2 complex in human WSUDLCL2 cells assessed as reduction in H3K27me3 level at up to 10 uM incubated for 72 hrs by Western blot analysis; type: cell-based; details: dose microM <=10, time 72.0 hrs
A549 [28] = assay: Antiproliferative activity against EZH2-knockdown human A549 cells assessed as inhibition of cell growth at 10 uM treated for 9 days by optical microscopic analysis; type: functional, cell-based; details: time 9.0 day; procedure, shortened: as §2
[29] = target: T1, Protein cereblon/Histone-lysine N-methyltransferase EZH2 (Homo sapiens); assay: PROTAC activity at CRBN E3 ligase/EZH2 in PRC2 complex in human WSUDLCL2 cells assessed as reduction in RbAp48 level at 2.5 uM measured after 48 hrs by Western blot analysis; type: cell-based
Procedure, shortened: (§3)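 WSU-DLCL-2 cells exposed 48 h to PROTAC or control analogues at 2.5 μM, with thalidomide and EPZ6438 at 10 μM; PRC2 subunit levels then read by western blot.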

[30] = target: T1, Protein cereblon/Histone-lysine N-methyltransferase EZH2 (Homo sapiens); assay: PROTAC activity at CRBN E3 ligase/EZH2 in PRC2 complex in human WSUDLCL2 cells assessed as reduction in EED level at 2.5 uM measured after 48 hrs by Western blot analysis; type: cell-based; procedure, shortened: as §3
[31] = target: T1, Protein cereblon/Histone-lysine N-methyltransferase EZH2 (Homo sapiens); assay: PROTAC activity at CRBN E3 ligase/EZH2 in PRC2 complex in human WSUDLCL2 cells assessed as reduction in SUZ12 level at 2.5 uM measured after 48 hrs by Western blot analysis; type: cell-based; procedure, shortened: as §3
[32] = target: T1, Protein cereblon/Histone-lysine N-methyltransferase EZH2 (Homo sapiens); assay: PROTAC activity at CRBN E3 ligase/EZH2 in PRC2 complex in human WSUDLCL2 cells assessed as reduction in EZH2 level at 2.5 uM measured after 48 hrs by Western blot analysis; type: cell-based; procedure, shortened: as §3
NCI-H1299 [33] = assay: Antiproliferative activity against EZH2-knockdown human NCI-H1299 cells assessed as inhibition of cell growth at 10 uM treated for 9 days by optical microscopic analysis; type: functional, cell-based; details: time 9.0 day; procedure, shortened: as §2
A549 [34] = assay: Antiproliferative activity against human A549 cells harboring SWI/SNF mutant assessed as inhibition of cell growth at 10 uM treated for 9 days by optical microscopic analysis; type: functional, cell-based; details: time 9.0 day; procedure, shortened: as §2

T1 sequence (Q15910 whole entry, looked up): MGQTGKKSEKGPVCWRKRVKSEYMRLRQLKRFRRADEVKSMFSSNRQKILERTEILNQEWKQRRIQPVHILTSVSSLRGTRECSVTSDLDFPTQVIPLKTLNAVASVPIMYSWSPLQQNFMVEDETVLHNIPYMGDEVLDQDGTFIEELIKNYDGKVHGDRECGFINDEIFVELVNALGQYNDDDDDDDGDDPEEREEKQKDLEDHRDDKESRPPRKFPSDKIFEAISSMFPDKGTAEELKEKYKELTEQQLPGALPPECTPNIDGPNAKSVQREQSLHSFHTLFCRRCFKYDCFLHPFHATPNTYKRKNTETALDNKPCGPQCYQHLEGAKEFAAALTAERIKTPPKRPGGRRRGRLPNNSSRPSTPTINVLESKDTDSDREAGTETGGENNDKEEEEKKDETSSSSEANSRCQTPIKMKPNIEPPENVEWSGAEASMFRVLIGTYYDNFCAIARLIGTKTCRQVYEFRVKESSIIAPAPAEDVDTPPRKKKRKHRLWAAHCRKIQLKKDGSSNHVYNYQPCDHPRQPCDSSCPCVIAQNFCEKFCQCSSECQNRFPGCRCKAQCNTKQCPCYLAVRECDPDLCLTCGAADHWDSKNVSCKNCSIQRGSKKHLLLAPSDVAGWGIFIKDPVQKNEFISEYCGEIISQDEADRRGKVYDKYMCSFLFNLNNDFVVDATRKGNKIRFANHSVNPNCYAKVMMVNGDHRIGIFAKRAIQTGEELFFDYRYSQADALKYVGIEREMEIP
T1 sequence (Q96SW2 whole entry, looked up): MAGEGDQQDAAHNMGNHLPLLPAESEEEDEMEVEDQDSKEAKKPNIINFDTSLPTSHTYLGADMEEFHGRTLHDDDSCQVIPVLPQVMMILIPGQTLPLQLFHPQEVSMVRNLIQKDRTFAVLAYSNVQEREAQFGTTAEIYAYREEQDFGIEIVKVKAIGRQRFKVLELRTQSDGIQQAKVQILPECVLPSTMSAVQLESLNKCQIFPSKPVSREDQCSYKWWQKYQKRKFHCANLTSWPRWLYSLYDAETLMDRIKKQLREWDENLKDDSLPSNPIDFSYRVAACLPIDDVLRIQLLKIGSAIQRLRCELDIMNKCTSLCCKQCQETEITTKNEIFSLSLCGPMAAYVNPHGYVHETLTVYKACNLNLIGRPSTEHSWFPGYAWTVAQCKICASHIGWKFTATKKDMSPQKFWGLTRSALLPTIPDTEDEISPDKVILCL
Histone-lysine N-methyltransferase EZH2, sequence (Q15910 whole entry): as the sequence (Q15910 whole entry, looked up) above

SMILES | Activity [1] | IC50 [3] [nM] | Activity [6] | Activity (MDA-MB-468 [7]) | Activity (MDA-MB-468 [8]) | Activity (A549 [9]) | Activity (A549 [10]) | Activity (WSUDLCL2) | Activity (NCI-H1299 [11]) | Activity (NCI-H1299 [12]) | Activity (A549 [13]) | Activity (NCI-H1299 [14]) | Activity (A549 [15]) | Activity (MDA-MB-468 [16]) | Activity (A549 [17]) | Activity (MDA-MB-468 [18]) | Activity (NCI-H1299 [19]) | Activity (NCI-H1299 [20]) | Activity (NCI-H1299 [22]) | Activity (MDA-MB-468 [23]) | further results
CC[C@H](C)n1cc(C)c2c(C(=O)NCc3c(C)cc(C)[nH]c3=O)cc(-c3ccc(N4CCN(CCCCCCCCCCCCOc5cccc6c5C(=O)N(C5CCC(=O)NC5=O)C6=O)CC4)nc3)cc21 (stereo partly drawn) | Active | 61 | Active |  |  |  |  |  |  |  |  |  |  |  |  |  |  |  |  |  | Activity [2]: Active; Activity [4]: Dose-Dependent Effect; Activity [5]: Dose-Dependent Effect
CC[C@H](C)n1cc(C)c2c(C(=O)NCc3c(C)cc(C)[nH]c3=O)cc(-c3ccc(N4CCNCC4)nc3)cc21 | inactive |  | inactive | inactive | inactive | inactive | inactive | Active | inactive | inactive | inactive | inactive | inactive | inactive | inactive | inactive | inactive | inactive | inactive | inactive | Activity [21]: inactive; Activity (A549 [24]): inactive; Activity (NCI-H1299 [25]): inactive; Activity (MDA-MB-468 [26]): inactive; Activity [27]: Active
CCN(c1cc(-c2ccc(CN3CCN(CCCCCCCOc4cccc5c4C(=O)N(C4CCC(=O)N(C)C4=O)C5=O)CC3)cc2)cc(C(=O)NCc2c(C)cc(C)[nH]c2=O)c1C)C1CCOCC1 (stereo not drawn) |  | 1.93 |  |  |  |  |  |  |  |  |  |  |  |  |  |  |  |  |  |  | Activity (A549 [28]): inactive; Activity [29]: inactive; Activity [30]: inactive; Activity [31]: inactive; Activity [32]: inactive; Activity (NCI-H1299 [33]): inactive
CCN(c1cc(-c2ccc(CN3CCOCC3)cc2)cc(C(=O)NCc2c(C)cc(C)[nH]c2=O)c1C)C1CCOCC1 |  |  |  | inactive | inactive | inactive | inactive | Active | inactive | inactive | inactive | inactive | inactive | inactive | inactive | inactive | inactive | inactive | inactive | inactive | Activity (A549 [34]): inactive; Activity (A549 [24]): inactive; Activity (NCI-H1299 [25]): inactive; Activity (MDA-MB-468 [26]): inactive
